Experiments:
[1] = system: Pseudomonas aeruginosa; experiment: Antimicrobial activity against Pseudomonas aeruginosa isolate 19056 in neutropenic Swiss mouse lung infection model assessed as bacterial load in mouse thigh after 2 hrs; format: functional, organism-based
Method in brief: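 Lung model: neutropenic Swiss mice under isoflurane given 50 µl of ~10^8 CFU/ml early-log suspension intranasally in ~10 µl portions, then held head-up 1 min. Untreated controls killed 2 h post-inoculation; lungs homogenized in 2 ml saline, viable counts by dilution plating on nutrient agar; lower limit 220 CFU/lung.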

[2] = fAUC/MIC in Pseudomonas aeruginosa PAO1 infected Swiss mouse thigh infection model assessed as 1-log10 kill after 24 hrs; format: functional
Method in brief: (§1)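 Unbound single-dose profiles superimposed to give 24-h fAUC (trapezoidal) per regimen, divided by MIC; log10 CFU per thigh or lung at 24 h fitted to inhibitory sigmoid Emax model by nonlinear least squares; fAUC/MIC for stasis (24-h count equal to treatment-start count) and 1-, 2-, 3-log10 kill derived from fitted parameters.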

[3] = fAUC/MIC in Pseudomonas aeruginosa ATCC 27853 infected Swiss mouse lung infection model assessed as 3-log10 kill after 24 hrs; format: functional; method in brief: as §1
[4] = fAUC/MIC in Pseudomonas aeruginosa isolate 19056 infected Swiss mouse lung infection model assessed as induction of static antimicrobial effect after 24 hrs; format: functional
[5] = system: Pseudomonas aeruginosa; experiment: Antimicrobial activity against Pseudomonas aeruginosa ATCC 27853 by broth microdilution method; format: functional, organism-based
Method in brief: (§2)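 Colistin (sulfate) MIC by broth microdilution; strains stored in tryptone soy broth with 20% glycerol at −80°C and subcultured overnight on horse blood agar at 37°C before use.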

[6] = system: Pseudomonas aeruginosa; experiment: Antimicrobial activity against Pseudomonas aeruginosa ATCC 27853 in neutropenic Swiss mouse lung infection model assessed as bacterial load in mouse thigh at 40 mg/kg, sc after 24 hrs; format: functional, organism-based; parameters: dose 40 mg/kg
Method in brief: (§3)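 Neutropenic lung-infected Swiss mice; colistin (sulfate) s.c. from 2 h post-inoculation, 5–40 mg/kg per dose every 6, 8, 12 or 24 h. Killed 24 h after treatment start; lungs homogenized in saline and plated; log10 CFU/lung (limit 220 CFU); change versus 2 h burden.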

[7] = system: Pseudomonas aeruginosa; experiment: Antimicrobial activity against Pseudomonas aeruginosa isolate 19056 infected in neutropenic Swiss mouse lung infection model assessed as reduction in bacterial burden relative to control; format: functional, organism-based; method in brief: as §3
[8] = fAUC/MIC in Pseudomonas aeruginosa ATCC 27853 infected Swiss mouse thigh infection model assessed as 3-log10 kill after 24 hrs; format: functional; method in brief: as §1
[9] = system: Pseudomonas aeruginosa; experiment: Antimicrobial activity against Pseudomonas aeruginosa PAO1 infected in neutropenic Swiss mouse lung infection model assessed as reduction in bacterial burden relative to control; format: functional, organism-based; method in brief: as §3
[10] = system: Pseudomonas aeruginosa; experiment: Antimicrobial activity against Pseudomonas aeruginosa PAO1 in neutropenic Swiss mouse thigh infection model assessed as bacterial load in mouse thigh at 40 mg/kg, sc after 24 hrs; format: functional, organism-based; parameters: dose 40 mg/kg
Method in brief: (§4)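 Neutropenic thigh-infected Swiss mice; colistin (sulfate) s.c. started 2 h after inoculation, 5–40 mg/kg per dose every 3, 6, 8, 12 or 24 h (5–160 mg/kg/day), two mice per regimen. Killed 24 h after treatment start; each thigh homogenized and plated on nutrient agar; log10 CFU/thigh, lower count limit 100 CFU; change versus 2 h burden.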

[11] = fAUC/MIC in Pseudomonas aeruginosa ATCC 27853 infected Swiss mouse thigh infection model assessed as 1-log10 kill after 24 hrs; format: functional; method in brief: as §1
[12] = fAUC/MIC in Pseudomonas aeruginosa PAO1 infected Swiss mouse lung infection model assessed as 1-log10 kill after 24 hrs; format: functional; method in brief: as §1
[13] = system: Pseudomonas aeruginosa; experiment: Antimicrobial activity against Pseudomonas aeruginosa isolate 19056 in neutropenic Swiss mouse thigh infection model assessed as bacterial load in mouse thigh after 2 hrs; format: functional, organism-based; conditions: Thigh muscle
Method in brief: (§5)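 Thigh model: female Swiss mice (22–26 g) made neutropenic with cyclophosphamide i.p. (150 mg/kg day −4, 100 mg/kg day −1). Under isoflurane, ~10^7 CFU/ml early-log suspension injected i.m. (50 µl per posterior thigh). Untreated controls killed 2 h post-inoculation; thighs homogenized in saline, filtered, serially diluted, plated on nutrient agar, counted after 24 h at 37°C; log10 CFU/thigh.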

[14] = fAUC/MIC in Pseudomonas aeruginosa PAO1 infected Swiss mouse lung infection model assessed as 2-log10 kill after 24 hrs; format: functional; method in brief: as §1
[15] = system: Pseudomonas aeruginosa; experiment: Antimicrobial activity against Pseudomonas aeruginosa isolate 19056 infected in neutropenic Swiss mouse thigh infection model assessed as reduction in bacterial burden relative to control; format: functional, organism-based; conditions: Thigh muscle; method in brief: as §4
[16] = system: Pseudomonas aeruginosa; experiment: Antimicrobial activity against Pseudomonas aeruginosa isolate 19056 in neutropenic Swiss mouse thigh infection model assessed as bacterial load in mouse thigh at 40 mg/kg, sc after 24 hrs; format: functional, organism-based; parameters: dose 40 mg/kg; method in brief: as §4
[17] = fAUC/MIC in Pseudomonas aeruginosa isolate 19056 infected Swiss mouse thigh infection model after assessed as 3-log10 kill after 24 hrs; format: functional
[18] = system: Pseudomonas aeruginosa; experiment: Antimicrobial activity against Pseudomonas aeruginosa PAO1 in neutropenic Swiss mouse thigh infection model assessed as bacterial load in mouse thigh after 2 hrs; format: functional, organism-based; conditions: Thigh muscle; method in brief: as §5
[19] = fAUC/MIC in Pseudomonas aeruginosa isolate 19056 infected Swiss mouse lung infection model assessed as 3-log10 kill after 24 hrs; format: functional
[20] = fAUC/MIC in Pseudomonas aeruginosa isolate 19056 infected Swiss mouse thigh infection model after assessed as 1-log10 kill 24 hrs; format: functional
[21] = system: Pseudomonas aeruginosa; experiment: Antimicrobial activity against Pseudomonas aeruginosa PAO1 in neutropenic Swiss mouse lung infection model assessed as bacterial load in mouse thigh after 2 hrs; format: functional, organism-based; conditions: Thigh muscle
[22] = system: Pseudomonas aeruginosa; experiment: Antimicrobial activity against Pseudomonas aeruginosa PAO1 in neutropenic Swiss mouse lung infection model assessed as bacterial load in mouse thigh at 40 mg/kg, sc after 24 hrs; format: functional, organism-based; parameters: dose 40 mg/kg; method in brief: as §3
[23] = fAUC/MIC in Pseudomonas aeruginosa ATCC 27853 infected Swiss mouse lung infection model assessed as 2-log10 kill after 24 hrs; format: functional; method in brief: as §1
[24] = fAUC/MIC in Pseudomonas aeruginosa isolate 19056 infected Swiss mouse lung infection model assessed as 2-log10 kill after 24 hrs; format: functional
[25] = system: Pseudomonas aeruginosa; experiment: Antimicrobial activity against Pseudomonas aeruginosa ATCC 27853 infected in neutropenic Swiss mouse thigh infection model assessed as reduction in bacterial burden relative to control; format: functional, organism-based; conditions: Thigh muscle; method in brief: as §4
[26] = fAUC/MIC in Pseudomonas aeruginosa PAO1 infected Swiss mouse lung infection model assessed as induction of static antimicrobial effect after 24 hrs; format: functional; method in brief: as §1
[27] = system: Pseudomonas aeruginosa; experiment: Antimicrobial activity against Pseudomonas aeruginosa ATCC 27853 infected in neutropenic Swiss mouse lung infection model assessed as reduction in bacterial burden relative to control; format: functional, organism-based; method in brief: as §3
[28] = system: Pseudomonas aeruginosa; experiment: Antimicrobial activity against Pseudomonas aeruginosa isolate 19056 by broth microdilution method; format: functional, organism-based; method in brief: as §2
[29] = fAUC/MIC in Pseudomonas aeruginosa PAO1 infected Swiss mouse lung infection model assessed as 3-log10 kill after 24 hrs; format: functional; method in brief: as §1
[30] = fAUC/MIC in Pseudomonas aeruginosa isolate 19056 infected Swiss mouse thigh infection model assessed as induction of static antimicrobial effect after 24 hrs; format: functional
[31] = system: Pseudomonas aeruginosa; experiment: Antimicrobial activity against Pseudomonas aeruginosa ATCC 27853 in neutropenic Swiss mouse lung infection model assessed as bacterial load in mouse thigh after 2 hrs; format: functional, organism-based; conditions: Thigh muscle
[32] = system: Pseudomonas aeruginosa; experiment: Antimicrobial activity against Pseudomonas aeruginosa PAO1 infected in neutropenic Swiss mouse thigh infection model assessed as reduction in bacterial burden relative to control; format: functional, organism-based; conditions: Thigh muscle; method in brief: as §4
[33] = fAUC/MIC in Pseudomonas aeruginosa PAO1 infected Swiss mouse thigh infection model assessed as induction of static antimicrobial effect after 24 hrs; format: functional
[34] = fAUC/MIC in Pseudomonas aeruginosa PAO1 infected Swiss mouse thigh infection model assessed as 3-log10 kill after 24 hrs; format: functional
[35] = fAUC/MIC in Pseudomonas aeruginosa ATCC 27853 infected Swiss mouse thigh infection model assessed as induction of static antimicrobial effect after 24 hrs; format: functional; method in brief: as §1
[36] = fAUC/MIC in Pseudomonas aeruginosa isolate 19056 infected Swiss mouse lung infection model assessed as 1-log10 kill after 24 hrs; format: functional
[37] = fAUC/MIC in Pseudomonas aeruginosa PAO1 infected Swiss mouse thigh infection model assessed as 2-log10 kill after 24 hrs; format: functional
[38] = fAUC/MIC in Pseudomonas aeruginosa ATCC 27853 infected Swiss mouse lung infection model assessed as 1-log10 kill after 24 hrs; format: functional; method in brief: as §1
[39] = fAUC/MIC in Pseudomonas aeruginosa isolate 19056 infected Swiss mouse thigh infection model after assessed as 2-log10 kill after 24 hrs; format: functional
[40] = fAUC/MIC in Pseudomonas aeruginosa ATCC 27853 infected Swiss mouse thigh infection model assessed as 2-log10 kill after 24 hrs; format: functional; method in brief: as §1
[41] = system: Pseudomonas aeruginosa; experiment: Antimicrobial activity against Pseudomonas aeruginosa ATCC 27853 in neutropenic Swiss mouse thigh infection model assessed as bacterial load in mouse thigh after 2 hrs; format: functional, organism-based; conditions: Thigh muscle; method in brief: as §5
[42] = system: Pseudomonas aeruginosa; experiment: Antimicrobial activity against Pseudomonas aeruginosa ATCC 27853 in neutropenic Swiss mouse thigh infection model assessed as bacterial load in mouse thigh at 40 mg/kg, sc after 24 hrs; format: functional, organism-based; parameters: dose 40 mg/kg; method in brief: as §4
[43] = system: Pseudomonas aeruginosa; experiment: Antimicrobial activity against Pseudomonas aeruginosa PAO1 by broth microdilution method; format: functional, organism-based; method in brief: as §2
[44] = fAUC/MIC in Pseudomonas aeruginosa ATCC 27853 infected Swiss mouse lung infection model assessed as induction of static antimicrobial effect after 24 hrs; format: functional; method in brief: as §1

COLISTIMETHATE SODIUM
log10cfu [1]: 6.43 | fAUC/MIC [2]: 22.8 | fAUC/MIC [3]: 105 | fAUC/MIC [4]: 4.07 | MIC [5]: 1 µg/mL | log10cfu [6]: 3.58 | Emax (log10 CFU/organ) [7]: 6.86 | fAUC/MIC [8]: 55.1 | Emax (log10 CFU/organ) [9]: 7.36 | log10cfu [10]: 4.01 | fAUC/MIC [11]: 22.7 | fAUC/MIC [12]: 16.7 | log10cfu [13]: 6.26 | fAUC/MIC [14]: 45.9 | Emax (log10 CFU/organ) [15]: 6.23 | log10cfu [16]: 3.69 | fAUC/MIC [17]: 53.3 | log10cfu [18]: 6.35 | fAUC/MIC [19]: 141 | fAUC/MIC [20]: 15.6 | log10cfu [21]: 6.92 | log10cfu [22]: 3.09 | fAUC/MIC [23]: 37.9 | fAUC/MIC [24]: 36.9 | Emax (log10 CFU/organ) [25]: 6.29 | fAUC/MIC [26]: 5.42 | Emax (log10 CFU/organ) [27]: 7.58 | MIC [28]: 0.5 µg/mL | fAUC/MIC [29]: 135 | fAUC/MIC [30]: 8.34 | log10cfu [31]: 6.64 | Emax (log10 CFU/organ) [32]: 5.97 | fAUC/MIC [33]: 14.4 | fAUC/MIC [34]: 66.7 | fAUC/MIC [35]: 17.3 | fAUC/MIC [36]: 12.2 | fAUC/MIC [37]: 36.1 | fAUC/MIC [38]: 15.6 | fAUC/MIC [39]: 27.6 | fAUC/MIC [40]: 31.2 | log10cfu [41]: 6.14 | log10cfu [42]: 3.17 | MIC [43]: 1 µg/mL | fAUC/MIC [44]: 6.43

— ChEMBL document CHEMBL1240382, “Elucidation of the pharmacokinetic/pharmacodynamic determinant of colistin activity against Pseudomonas aeruginosa in murine thigh and lung infection models” (Antimicrob Agents Chemother, 2010)
